According to the array DNA melting data of Ke et al. (doi:10.1101/2024.01.08.574731):

Tests used:
[1] = melting temperature; fluorescence melt of hairpins on a sequencing array, two-state fit, raised by 9.35 °C to match UV melts; conditions: sodium 0.088 M
In short: (§1)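 Cy3 fluorescence of library hairpins on a sequenced MiSeq flow cell, with annealed Cy3 and quencher oligos, was imaged in 50 mM Na-HEPES pH 8.0, 25 mM NaCl in 2.5 °C steps up to 60 °C. Signals were normalised to pre-quench Cy3 and to control variants. Melting temperature and folding enthalpy came from bootstrapped two-state fits, inverse-variance combined over four replicates. Fitted temperatures were raised by 9.35 °C to match UV melts.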

[2] = folding enthalpy; higher = less favourable; fluorescence melt of hairpins on a sequencing array, two-state fit; conditions: sodium 0.088 M
In short: as §1

GAAGTGGCGAAAGCCTTC (((..(((....))))))
Tm [1]: 31.4 °C
folding enthalpy [2]: -11.4 kcal/mol

GCCATTCGAAAGAACGGC (((.(((....))).)))
Tm [1]: 49.6 °C
folding enthalpy [2]: -40.1 kcal/mol

GACTGACGAAAGTCGTC (((.(((....))))))
Tm [1]: 52.6 °C
folding enthalpy [2]: -14.2 kcal/mol

GGTAACCGAAAGGTACC (((.(((....))))))
Tm [1]: 51.1 °C
folding enthalpy [2]: -19.4 kcal/mol

GGTGATCGAAAGATTACC (((.(((....))).)))
Tm [1]: 51.1 °C
folding enthalpy [2]: -46.1 kcal/mol

GAAAATGCGAAAGCATTC (((..(((....))))))
Tm [1]: 32.7 °C
folding enthalpy [2]: -10 kcal/mol

GCGTTAACGAAAGTTCGC (((..(((....))))))
Tm [1]: 46.8 °C
folding enthalpy [2]: -29.4 kcal/mol

GGCACCCGAAAGGGCGCC (((.(((....))).)))
Tm [1]: 69 °C
folding enthalpy [2]: -31.7 kcal/mol

GCAGGGCGAAAGCCGAGC ((..(((....)))..))
Tm [1]: 50.1 °C
folding enthalpy [2]: -14.9 kcal/mol

GCTACGACGAAAGTCAGC (((..(((....))))))
Tm [1]: 37 °C
folding enthalpy [2]: -17 kcal/mol

GATGGAGGAAACTCCATC (((((((....)))))))
Tm [1]: 59 °C
folding enthalpy [2]: -38.5 kcal/mol

GCAGGGCGAAAGCAATGC (((..((....))..)))
Tm [1]: 59.9 °C
folding enthalpy [2]: -24.1 kcal/mol

GCTCGGCGAAAGCCCGGC ((..(((....)))..))
Tm [1]: 56.9 °C
folding enthalpy [2]: -7.98 kcal/mol

GCCTGGCGAAAGCACGGC (((..((....))..)))
Tm [1]: 59.1 °C
folding enthalpy [2]: -24.3 kcal/mol

TCTGGGAAACCAGA (((((....)))))
Tm [1]: 47.1 °C
folding enthalpy [2]: -15 kcal/mol

GGGCTAGGAAACTAGCTC (.(((((....))))).)
Tm [1]: 50.9 °C
folding enthalpy [2]: -28.9 kcal/mol

GTCAACGAAAGTTCGGAC ((((((....)))..)))
Tm [1]: 30.5 °C
folding enthalpy [2]: -14 kcal/mol

GAATTGGGAAACCGATTC ((((.((....)).))))
Tm [1]: 43.4 °C
folding enthalpy [2]: -36.4 kcal/mol

GCTGAAGGAAACTTTAGC (((.(((....))).)))
Tm [1]: 41.5 °C
folding enthalpy [2]: -29.2 kcal/mol

GATCGACGAGTCGATC ((((((....))))))
Tm [1]: 64 °C
folding enthalpy [2]: -45.8 kcal/mol

GAACACGAAAGTGTTTC ((((((....))).)))
Tm [1]: 52.9 °C
folding enthalpy [2]: -12.4 kcal/mol

GATCTGCCTCCAGATC ((((((....))))))
Tm [1]: 46.3 °C
folding enthalpy [2]: -32.6 kcal/mol

GACCGCGAAAGCGCTGTC ((((((....)))..)))
Tm [1]: 39 °C
folding enthalpy [2]: -14.3 kcal/mol

GCGCATGGAAACGTGCGC (((((.(....).)))))
Tm [1]: 66.6 °C
folding enthalpy [2]: -41 kcal/mol

GTAGTAGGAAACCACTAC (((((.(....).)))))
Tm [1]: 35 °C
folding enthalpy [2]: -28.9 kcal/mol

GCTACTGAAAAGTAGC ((((((....))))))
Tm [1]: 56.7 °C
folding enthalpy [2]: -35.1 kcal/mol

CGGGACCGGAAACGGCCG (((..(((....))))))
Tm [1]: 48.5 °C
folding enthalpy [2]: -16.1 kcal/mol

GGATGAGAAATCATCC ((((((....))))))
Tm [1]: 52.9 °C
folding enthalpy [2]: -42.4 kcal/mol

GATCAGATACCTGATC ((((((....))))))
Tm [1]: 48 °C
folding enthalpy [2]: -36.7 kcal/mol

GCGTGCGAAAGCAGACGC ((((((....)))..)))
Tm [1]: 62.7 °C
folding enthalpy [2]: -28.1 kcal/mol

GGATTAGGAAACTAACCC ((.((((....)))).))
Tm [1]: 30.1 °C
folding enthalpy [2]: -17.3 kcal/mol

GTTAAACGAAAGTTGAAC (((.(((....))).)))
Tm [1]: 41.7 °C
folding enthalpy [2]: -26 kcal/mol

GTTGACGGAAACATCAAC (((((.(....).)))))
Tm [1]: 37.2 °C
folding enthalpy [2]: -31.8 kcal/mol

CGCTAGAAATAGCG (((((....)))))
Tm [1]: 51.8 °C
folding enthalpy [2]: -24.9 kcal/mol

GATTGTGGAAACACAATC (((((((....)))))))
Tm [1]: 56.8 °C
folding enthalpy [2]: -43.6 kcal/mol

GATCGCCCGAGCGATC ((((((....))))))
Tm [1]: 67.5 °C
folding enthalpy [2]: -37.4 kcal/mol

GATCGATTCTCGATC ((((((...))))))
Tm [1]: 53.3 °C
folding enthalpy [2]: -38.8 kcal/mol

GTTTGTGCGAAAGCAAAC (((..(((....))))))
Tm [1]: 41.5 °C
folding enthalpy [2]: -18.2 kcal/mol

GGGGTTGGAAACGACCCC (((((.(....).)))))
Tm [1]: 57.8 °C
folding enthalpy [2]: -49.1 kcal/mol

GCGGGCTGCCGC ((((....))))
Tm [1]: 60.9 °C
folding enthalpy [2]: -19.5 kcal/mol

GGTCTGGGAAACTGGACC ((((..(....)..))))
Tm [1]: 45.1 °C
folding enthalpy [2]: -31.1 kcal/mol

GCAGTAGGAAACCACTGC (((((.(....).)))))
Tm [1]: 48.2 °C
folding enthalpy [2]: -29.2 kcal/mol

GTATACGAAAGTACATAC ((((((....)))..)))
Tm [1]: 21.3 °C
folding enthalpy [2]: -10.6 kcal/mol

GCTATATCGAAAGATAGC (((..(((....))))))
Tm [1]: 36.2 °C
folding enthalpy [2]: -25.2 kcal/mol

GATCATTAAAATGATC ((((((....))))))
Tm [1]: 45.2 °C
folding enthalpy [2]: -29.5 kcal/mol

GTATCGCGAAAGCGTTAC (((.(((....))).)))
Tm [1]: 48.4 °C
folding enthalpy [2]: -21.2 kcal/mol
